Laboratory results as given in ChEMBL document CHEMBL1142504, “Influence of 6- or 8-substitution on the antiviral activity of 3-arylalkylthiomethylimidazo[1,2-a]pyridine against human cytomegalovirus (CMV) and varicella-zoster virus (VZV): part II” (Bioorg Med Chem, 2008).
Converted amounts (≈) assume the structure as drawn.

Experiments:
Human alphaherpesvirus 3 [1] = assay: Antiviral activity against thymidine kinase deficient Varicella-Zoster virus 07/1 in HEL cells assessed as inhibition of viral cytopathicity; format: functional, organism-based; settings: Human alphaherpesvirus 3, HEL
How it was run: (§1)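 VZV input was 20 PFU per HEL cell culture. Cultures were incubated with test compound for 5 days at 37 °C under 5% CO2, then fixed and stained. Viral plaque formation was counted against the untreated control to give the EC50.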

Human betaherpesvirus 5 [2] = assay: Antiviral activity against human cytomegalovirus AD169 in HEL cells assessed as inhibition of viral cytopathicity; format: functional, organism-based; settings: Human betaherpesvirus 5, AD169, HEL
How it was run: (§2)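 Confluent HEL cell cultures were inoculated with 100 PFU of HCMV. After 2 h adsorption, residual virus was removed and cells were incubated with varying concentrations of test compound. Viral cytopathicity was scored when it reached completion in the untreated virus-infected controls, and the EC50 was taken from this read-out.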

Human betaherpesvirus 5 [3] = assay: Antiviral activity against human cytomegalovirus Davis in HEL cells assessed as inhibition of viral cytopathicity; format: functional, organism-based; settings: Human betaherpesvirus 5, Davis; how it was run: as §2
[4] = Cytotoxicity against HEL cells assessed as morphological alteration after 3 days; format: cell-based; settings: human
How it was run: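 HEL cell cultures were examined by microscope. Cytotoxicity was recorded as the minimum cytotoxic concentration (MCC), meaning the lowest compound concentration that caused a detectable alteration of cell morphology.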

[5] = Cytotoxicity against HEL cells assessed as reduction of growth after 3 days; format: cell-based; settings: human
How it was run: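 HEL cell suspensions were added to wells holding varying concentrations of test compound. Plates were incubated 3 days at 37 °C in a humidified CO2 incubator, and viable cells were counted with a Coulter Counter. CC50 is the concentration that reduced viable cell number by 50%.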

Human alphaherpesvirus 3 [6] = assay: Antiviral activity against thymidine kinase expressing Varicella-Zoster virus Oka in HEL cells assessed as inhibition of viral cytopathicity; format: functional, organism-based; settings: Human alphaherpesvirus 3, Oka; how it was run: as §1

| EC50 (Human alphaherpesvirus 3 [1]) [µg/mL] | EC50 (Human betaherpesvirus 5 [2]) [µg/mL] | EC50 (Human betaherpesvirus 5 [3]) [µg/mL] | EC50 (Human alphaherpesvirus 3 [6]) [µg/mL] | SMILES | MCC at 72 h [4] [µg/mL] | CC50 at 72 h [5] [µg/mL] |
| --- | --- | --- | --- | --- | --- | --- |
| 7.9 (≈ 22.7 µM) | 2.5 (≈ 7.17 µM) | 2.7 (≈ 7.75 µM) | 6.6 (≈ 18.9 µM) | Cc1cc(-c2ccco2)c2ncc(CSCCc3ccccc3)n2c1 | 100 | 41 (≈ 118 µM) |
| > 20 | > 20 | > 20 | > 20 | Cc1cc(N2CCOCC2)cn2c(CSCCc3ccccc3)cnc12 | 100 | 45 (≈ 122 µM) |
| 36.6 (≈ 99.6 µM) | > 4 | 8.2 (≈ 22.3 µM) | 53.6 (≈ 146 µM) | Cc1cc(N2CCOCC2)c2ncc(CSCCc3ccccc3)n2c1 | > 100 | 49 (≈ 133 µM) |
| > 20 | > 20 | 20 (≈ 56.9 µM) | 35.7 (≈ 102 µM) | Cc1cc(N2CCCC2)c2ncc(CSCCc3ccccc3)n2c1 | > 100 | > 100 |
| 11.4 (≈ 32.7 µM) | 8.9 (≈ 25.5 µM) | 6.8 (≈ 19.5 µM) | 10.7 (≈ 30.7 µM) | Cc1cc(-n2ccnc2)cn2c(CSCCc3ccccc3)cnc12 | 100 | 23 (≈ 66 µM) |
| > 20 | 1.8 (≈ 5.17 µM) | 1.3 (≈ 3.73 µM) | 20 (≈ 57.4 µM) | Cc1cc(-c2ccoc2)c2ncc(CSCCc3ccccc3)n2c1 | 100 | 64 (≈ 184 µM) |
| > 4 | 2 (≈ 5.02 µM) | 1.4 (≈ 3.51 µM) | > 4 | Cc1cc(-n2ccc3cccnc32)cn2c(CSCCc3ccccc3)cnc12 | 20 | 16 (≈ 40.1 µM) |
| > 4 | 8.9 (≈ 29 µM) | 8.9 (≈ 29 µM) | > 4 | Cc1cc(C#N)cn2c(CSCCc3ccccc3)cnc12 | 20 | 14 (≈ 45.5 µM) |
| 2.2 (≈ 5.42 µM) | 1.8 (≈ 4.44 µM) | 1.8 (≈ 4.44 µM) | > 4 | Cc1cc(Sc2ccc(N)cc2)cn2c(CSCCc3ccccc3)cnc12 | 20 | 23 (≈ 56.7 µM) |
| 6.5 (≈ 18.5 µM) | 4 (≈ 11.4 µM) | 2.1 (≈ 5.99 µM) | 7.3 (≈ 20.8 µM) | Cc1cc(-c2ccsc2)c2ncc(CSCc3ccccc3)n2c1 | 100 | 100 (≈ 285 µM) |
| – | > 20 | > 4 | – | Cc1cc(-c2ccc3[nH]ccc3c2)cn2c(CSCCc3ccccc3)cnc12 | ≥ 20 | 26 (≈ 65.4 µM) |
| > 4 | 3.1 (≈ 8.9 µM) | 2.3 (≈ 6.6 µM) | > 4 | Cc1cc(-n2ccnc2)c2ncc(CSCCc3ccccc3)n2c1 | 20 | 10 (≈ 28.7 µM) |
| – | > 4 | 2.9 (≈ 7.54 µM) | – | C=Cc1ccc(-c2cc(C)c3ncc(CSCCc4ccccc4)n3c2)cc1 | 20 | 14 (≈ 36.4 µM) |
| > 0.8 | > 0.8 | 0.8 (≈ 2.28 µM) | > 0.8 | Cc1cc(-c2ccsc2)cn2c(CSCc3ccccc3)cnc12 | 4 | 9.4 (≈ 26.8 µM) |
| – | > 100 | 30 (≈ 81 µM) | – | C=Cc1ccc(-c2cc(C)c3ncc(CSCc4ccccc4)n3c2)cc1 | ≥ 100 | 59 (≈ 159 µM) |
| 1.8 (≈ 5.4 µM) | 6.3 (≈ 18.9 µM) | 2.9 (≈ 8.7 µM) | 2.2 (≈ 6.6 µM) | Cc1cc(-n2cccc2)c2ncc(CSCc3ccccc3)n2c1 | 100 | 15 (≈ 45 µM) |
| 14 (≈ 35.1 µM) | 4 (≈ 10 µM) | 1.8 (≈ 4.52 µM) | 6.6 (≈ 16.6 µM) | Cc1cc(-n2ccc3cccnc32)c2ncc(CSCCc3ccccc3)n2c1 | 100 | > 100 |
| > 4 | 2.2 (≈ 7.16 µM) | 2 (≈ 6.51 µM) | 16.4 (≈ 53.3 µM) | Cc1cc(C#N)c2ncc(CSCCc3ccccc3)n2c1 | ≥ 20 | > 100 |
| > 0.8 | > 0.8 | 0.27 (≈ 0.775 µM) | 2.4 (≈ 6.89 µM) | Cc1cc(-c2ccoc2)cn2c(CSCCc3ccccc3)cnc12 | > 4 | 12 (≈ 34.4 µM) |

| EC50 (Human alphaherpesvirus 3 [1]) [µg/mL] | EC50 (Human betaherpesvirus 5 [2]) [µg/mL] | EC50 (Human betaherpesvirus 5 [3]) [µg/mL] | EC50 (Human alphaherpesvirus 3 [6]) [µg/mL] | SMILES | MCC at 72 h [4] [µg/mL] | CC50 at 72 h [5] [µg/mL] |
| --- | --- | --- | --- | --- | --- | --- |
| > 4 | > 20 | > 4 | > 4 | Cc1cc(N2CCN(C)CC2)cn2c(CSCCc3ccccc3)cnc12 | 20 | 32 (≈ 84.1 µM) |
| > 0.8 | > 0.8 | 1.3 (≈ 3.74 µM) | > 4 | Cc1cc(-n2cccc2)cn2c(CSCCc3ccccc3)cnc12 | ≥ 4 | 11 (≈ 31.7 µM) |
| 2.1 (≈ 6.3 µM) | 1.6 (≈ 4.8 µM) | 1.3 (≈ 3.9 µM) | > 4 | Cc1cc(-n2cccc2)cn2c(CSCc3ccccc3)cnc12 | 20 | 17 (≈ 51 µM) |
| > 20 | 1.8 (≈ 5.18 µM) | 1.8 (≈ 5.18 µM) | > 20 | Cc1cc(-n2cccc2)c2ncc(CSCCc3ccccc3)n2c1 | 100 | 26 (≈ 74.8 µM) |
| > 0.8 | > 0.8 | > 0.8 | > 0.8 | Cc1cc(Sc2ccc(Cl)cc2)c2ncc(CSCCc3ccccc3)n2c1 | 4 | 100 (≈ 235 µM) |
| 2.9 (≈ 7.13 µM) | > 0.8 | 0.8 (≈ 1.97 µM) | 58 (≈ 143 µM) | Cc1cc(Sc2ccc(O)cc2)c2ncc(CSCCc3ccccc3)n2c1 | > 100 | 79 (≈ 194 µM) |
| > 4 | 10 (≈ 29.6 µM) | 5.2 (≈ 15.4 µM) | 17.7 (≈ 52.4 µM) | Cc1cc(N2CCCC2)c2ncc(CSCc3ccccc3)n2c1 | ≥ 20 | 52 (≈ 154 µM) |
| > 4 | > 4 | > 4 | > 4 | Cc1cc(N2CCCC2=O)c2ncc(CSCCc3ccccc3)n2c1 | 20 | 25 (≈ 68.4 µM) |
| > 4 | > 4 | > 4 | > 4 | Cc1cc(Sc2ccc(Cl)cc2)cn2c(CSCCc3ccccc3)cnc12 | 20 | 14 (≈ 32.9 µM) |
| > 4 | > 4 | 1.8 (≈ 4.53 µM) | > 20 | Cc1cc(-n2ccc3ccccc32)cn2c(CSCCc3ccccc3)cnc12 | > 20 | 18 (≈ 45.3 µM) |
| > 0.8 | > 0.8 | 0.8 (≈ 1.97 µM) | > 0.8 | Cc1cc(Sc2ccc(O)cc2)cn2c(CSCCc3ccccc3)cnc12 | 4 | 100 (≈ 246 µM) |
| > 20 | 20 (≈ 50.3 µM) | 10.5 (≈ 26.4 µM) | > 20 | Cc1cc(-n2ccc3ccccc32)c2ncc(CSCCc3ccccc3)n2c1 | 100 | > 100 |
| > 4 | 4 (≈ 11.4 µM) | 2 (≈ 5.69 µM) | > 4 | Cc1cc(N2CCCC2)cn2c(CSCCc3ccccc3)cnc12 | 20 | 12 (≈ 34.1 µM) |
| > 20 | > 20 | > 20 | > 100 | Cc1cc(N2CCCC2=O)cn2c(CSCCc3ccccc3)cnc12 | > 100 | 89 (≈ 244 µM) |
| > 0.8 | > 0.8 | > 0.8 | > 4 | Cc1cc(-c2ccco2)cn2c(CSCCc3ccccc3)cnc12 | > 4 | 40 (≈ 115 µM) |
| – | 12.6 (≈ 32.6 µM) | 6 (≈ 15.5 µM) | – | Cc1cc(-c2ccc(C=O)cc2)cn2c(CSCCc3ccccc3)cnc12 | 100 | 9.4 (≈ 24.3 µM) |
| 13 (≈ 57.7 µM) | – | – | 0.24 (≈ 1.07 µM) | Nc1nc2c(ncn2COCCO)c(=O)[nH]1 [ACYCLOVIR] | > 400 | 137 (≈ 608 µM) |
| – | – | – | – | Nc1ccn(C[C@@H](CO)OCP(=O)(O)O)c(=O)n1 [CIDOFOVIR] | ≥ 100 | – |

| SMILES | EC50 (Human alphaherpesvirus 3 [1]) [µg/mL] | EC50 (Human betaherpesvirus 5 [2]) [µg/mL] | EC50 (Human betaherpesvirus 5 [3]) [µg/mL] | EC50 (Human alphaherpesvirus 3 [6]) [µg/mL] | MCC at 72 h [4] [µg/mL] | CC50 at 72 h [5] [µg/mL] |
| --- | --- | --- | --- | --- | --- | --- |
| O=c1[nH]c(=O)n([C@H]2C[C@H](O)[C@@H](CO)O2)cc1/C=C/Br [BRIVUDINE] | > 50 | – | – | 0.0037 (≈ 0.0111 µM) | 400 | 122 (≈ 366 µM) |
